ChEMBL document CHEMBL1137710, “Synthesis and in vitro antitumor activity of new quinoxaline derivatives” (2009)

Tests used:
Format in all cases: functional
CAKI-1 = assay: Growth inhibition of human Caki1 cells after 48 hrs by sulforhodamine B assay; settings: CAKI-1, 48 h
Procedure, shortened: (§1)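 NCI 60-human-tumor-cell-line panel, with compounds tested over a 5-log dose range. Values are taken from dose-response curves as log10 molar concentrations: GI50 is 50% net growth inhibition, TGI is total growth inhibition, and LC50 is 50% net cell death.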

SK-MEL-2 = assay: Growth inhibition of human SK-MEL-2 cells after 48 hrs by sulforhodamine B assay; settings: SK-MEL-2, 48 h; procedure, shortened: as §1
UO-31 = assay: Growth inhibition of human UO31 cells after 48 hrs by sulforhodamine B assay; settings: UO-31, 48 h
Procedure, shortened: (§2)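 Run in the NCI 60-human-tumour-cell-line panel, tested over a 5-log dose range. Dose–response curves gave three values per cell line, each as a log10 molar concentration: GI50 (50% inhibition of net cell growth), TGI (total inhibition of net growth) and LC50 (50% net cell death). The mean graph midpoint is the arithmetic mean over all lines, with insensitive lines entered at the highest concentration tested.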

NCI-H460 = assay: Anticancer activity against human NCI-H460 cells assessed as cell growth at 100 uM after 48 hrs by sulforhodamine B assay; settings: NCI-H460, 48 h, read-out: Activity
SF-268 [1] = assay: Growth inhibition of human SF268 cells after 48 hrs by sulforhodamine B assay; settings: SF-268, 48 h; procedure, shortened: as §1
IGROV-1 = assay: Growth inhibition of human IGROV1 cells after 48 hrs by sulforhodamine B assay; settings: IGROV-1, 48 h; procedure, shortened: as §1
SK-OV-3 = assay: Growth inhibition of human SKOV3 cells after 48 hrs by sulforhodamine B assay; settings: SK-OV-3, 48 h; procedure, shortened: as §1
OVCAR-4 = assay: Growth inhibition of human OVCAR4 cells after 48 hrs by sulforhodamine B assay; settings: OVCAR-4, 48 h; procedure, shortened: as §1
MCF7 [2] = assay: Anticancer activity against human MCF7 cells assessed as cell growth at 100 uM after 48 hrs by sulforhodamine B assay; settings: MCF7, 48 h, read-out: Activity
SK-MEL-5 = assay: Growth inhibition of human SK-MEL-5 cells after 48 hrs by sulforhodamine B assay; settings: SK-MEL-5, 48 h; procedure, shortened: as §1
NCI-H322M = assay: Growth inhibition of human NCI-H322M cells after 48 hrs by sulforhodamine B assay; procedure, shortened: as §1
DU-145 = assay: Growth inhibition of human DU145 cells after 48 hrs by sulforhodamine B assay; settings: DU-145, 48 h; procedure, shortened: as §1
U-251 = assay: Growth inhibition of human U251 cells after 48 hrs by sulforhodamine B assay; settings: U-251, 48 h; procedure, shortened: as §2
786-0 = assay: Growth inhibition of human 786-0 cells after 48 hrs by sulforhodamine B assay; settings: 786-0, 48 h; procedure, shortened: as §1
SF-268 [3] = assay: Anticancer activity against human SF268 cells assessed as cell growth at 100 uM after 48 hrs by sulforhodamine B assay; settings: SF-268, 48 h, read-out: Activity
SW-620 = assay: Growth inhibition of human SW620 cells after 48 hrs by sulforhodamine B assay; settings: SW-620, 48 h; procedure, shortened: as §2
HOP-62 = assay: Growth inhibition of human HOP62 cells after 48 hrs by sulforhodamine B assay; settings: HOP-62, 48 h; procedure, shortened: as §1
K562 = assay: Growth inhibition of human K562 cells after 48 hrs by sulforhodamine B assay; settings: K562, 48 h; procedure, shortened: as §1
A549 = assay: Growth inhibition of human A549 cells after 48 hrs by sulforhodamine B assay; settings: A549, 48 h; procedure, shortened: as §1
MDA-MB-435 = assay: Growth inhibition of human MDA-MB-435 cells after 48 hrs by sulforhodamine B assay; settings: MDA-MB-435, 48 h; procedure, shortened: as §1
[4] = Growth inhibition of human […] cells after 48 hrs by sulforhodamine B assay; procedure, shortened: as §1
MCF7 [5] = assay: Growth inhibition of human MCF7 cells after 48 hrs by sulforhodamine B assay; settings: MCF7, 48 h; procedure, shortened: as §1
M14 = assay: Growth inhibition of human M14 cells after 48 hrs by sulforhodamine B assay; settings: M14, 48 h; procedure, shortened: as §1
UACC-62 = assay: Growth inhibition of human UACC62 cells after 48 hrs by sulforhodamine B assay; settings: UACC-62, 48 h; procedure, shortened: as §2
NCI-H522 = assay: Growth inhibition of human NCI-H522 cells after 48 hrs by sulforhodamine B assay; settings: NCI-H522, 48 h; procedure, shortened: as §1
LOX IMVI = assay: Growth inhibition of human LOXIMVI cells after 48 hrs by sulforhodamine B assay; procedure, shortened: as §1
HCT-116 = assay: Growth inhibition of human HCT116 cells after 48 hrs by sulforhodamine B assay; settings: HCT-116, 48 h; procedure, shortened: as §1
SF-295 = assay: Growth inhibition of human SF295 cells after 48 hrs by sulforhodamine B assay; settings: SF-295, 48 h; procedure, shortened: as §1
NCI-H23 = assay: Growth inhibition of human NCI-H23 cells after 48 hrs by sulforhodamine B assay; settings: NCI-H23, 48 h; procedure, shortened: as §1
SK-MEL-28 = assay: Growth inhibition of human SK-MEL-28 cells after 48 hrs by sulforhodamine B assay; settings: SK-MEL-28, 48 h; procedure, shortened: as §1
[6] = read-out: pLC50 (the source's name) (converted)

COc1ccc(Oc2nc3cc(N)cc(N)c3nc2-c2ccccc2)cc1 gave a GI50 (CAKI-1) of 79.4 µM, a CC50 (CAKI-1; [6]) greater than 100 µM and a TGI (CAKI-1; read-out: pTGI (converted)) greater than 100 µM. For the same molecule, the GI50 (SK-MEL-2) was 25.1 µM, the CC50 (SK-MEL-2; [6]) was greater than 100 µM and the TGI (SK-MEL-2; read-out: pTGI (converted)) was 87.1 µM. For the same molecule, the GI50 (UO-31) was 28.2 µM, the CC50 (UO-31; [6]) was greater than 100 µM and the TGI (UO-31; read-out: pTGI (converted)) was greater than 100 µM. The growth at 100 µM (NCI-H460) was -48%, the GI50 (SF-268 [1]) was 20.9 µM and the LC50 (SF-268 [1]) was greater than 100 µM. The TGI (SF-268 [1]; read-out: pTGI (converted)) was greater than 100 µM, the GI50 (IGROV-1) was 25.1 µM and the CC50 (IGROV-1; [6]) was greater than 100 µM. The TGI (IGROV-1; read-out: pTGI (converted)) was greater than 100 µM, the GI50 (SK-OV-3) was 25.7 µM and the CC50 (SK-OV-3; [6]) was greater than 100 µM. It also gave a TGI (SK-OV-3; read-out: pTGI (converted)) of 55 µM, a GI50 (OVCAR-4) of 3.72 µM and a CC50 (OVCAR-4; [6]) greater than 100 µM. It also gave a TGI (OVCAR-4; read-out: pTGI (converted)) of 24.5 µM, a growth at 100 µM (MCF7 [2]) of -89% and a GI50 (SK-MEL-5) of 44.7 µM. It also gave a CC50 (SK-MEL-5; [6]) greater than 100 µM, a TGI (SK-MEL-5; read-out: pTGI (converted)) greater than 100 µM and a GI50 (NCI-H322M) greater than 100 µM. It also gave an LC50 (NCI-H322M) greater than 100 µM, a TGI (NCI-H322M; read-out: pTGI (converted)) greater than 100 µM and a GI50 (DU-145) of 69.2 µM. It also gave a CC50 (DU-145; [6]) greater than 100 µM, a TGI (DU-145; read-out: pTGI (converted)) greater than 100 µM and a GI50 (U-251) of 26.3 µM. For the same molecule, the LC50 (50% net cell kill) (U-251) was greater than 100 µM, the TGI (U-251; read-out: pTGI (converted)) was greater than 100 µM and the GI50 (786-0) was 24.5 µM. It also gave a CC50 (786-0; [6]) greater than 100 µM, a TGI (786-0; read-out: pTGI (converted)) greater than 100 µM and a growth at 100 µM (SF-268 [3]) of -56%. The GI50 (SW-620) was 89.1 µM, the CC50 (SW-620; [6]) was greater than 100 µM and the TGI (SW-620; read-out: pTGI (converted)) was greater than 100 µM. It also gave a GI50 (HOP-62) of 19.5 µM, an LC50 (HOP-62) of 87.1 µM and a TGI (HOP-62; read-out: pTGI (converted)) of 40.7 µM. For the same molecule, the GI50 (K562) was 26.3 µM, the LC50 (K562) was greater than 100 µM and the TGI (K562; read-out: pTGI (converted)) was greater than 100 µM. The GI50 (A549) was 37.2 µM, the LC50 (A549) was greater than 100 µM and the TGI (A549; read-out: pTGI (converted)) was greater than 100 µM. It also gave a GI50 (MDA-MB-435) of 40.7 µM, a CC50 (MDA-MB-435; [6]) greater than 100 µM and a TGI (MDA-MB-435; read-out: pTGI (converted)) greater than 100 µM. It also gave a GI50 [4] of 10.5 µM, an LC50 [4] greater than 100 µM and a TGI ([4]; read-out: pTGI (converted)) of 70.8 µM. For the same molecule, the GI50 (MCF7 [5]) was 47.9 µM, the CC50 (MCF7 [5]; [6]) was greater than 100 µM and the TGI (MCF7 [5]; read-out: pTGI (converted)) was greater than 100 µM. The GI50 (M14) was greater than 100 µM, the CC50 (M14; [6]) was greater than 100 µM and the TGI (M14; read-out: pTGI (converted)) was greater than 100 µM. The GI50 (UACC-62) was 63.1 µM, the CC50 (UACC-62; [6]) was greater than 100 µM and the TGI (UACC-62; read-out: pTGI (converted)) was greater than 100 µM. It also gave a GI50 (NCI-H522) of 31.6 µM, an LC50 (NCI-H522) greater than 100 µM and a TGI (NCI-H522; read-out: pTGI (converted)) greater than 100 µM. The GI50 (LOX IMVI) was 34.7 µM, the LC50 (LOX IMVI) was greater than 100 µM and the TGI (LOX IMVI; read-out: pTGI (converted)) was greater than 100 µM. For the same molecule, the GI50 (HCT-116) was 28.8 µM, the LC50 (concentration causing 50% net cell death) (HCT-116) was greater than 100 µM and the TGI (HCT-116; read-out: pTGI (converted)) was 75.9 µM. It also gave a GI50 (SF-295) of 23.4 µM, an LC50 (50% net cell kill) (SF-295) greater than 100 µM and a TGI (SF-295; read-out: pTGI (converted)) of 52.5 µM. The GI50 (NCI-H23) was 25.1 µM, the LC50 (50% net cell kill concentration) (NCI-H23) was greater than 100 µM and the TGI (NCI-H23; read-out: pTGI (converted)) was greater than 100 µM. For the same molecule, the GI50 (SK-MEL-28) was 19.5 µM, the CC50 (SK-MEL-28; [6]) was greater than 100 µM and the TGI (SK-MEL-28; read-out: pTGI (converted)) was 49 µM.
